Assay results collected from several papers.
Protocols differ between the studies behind these lines.
SLC6A3: Sodium-dependent dopamine transporter (SLC6A3, Homo sapiens, UniProt Q01959)
PDE10A: cAMP and cAMP-inhibited cGMP 3',5'-cyclic phosphodiesterase 10A (PDE10A, Homo sapiens, UniProt Q9Y233)
CHEK1: Serine/threonine-protein kinase Chk1 (CHEK1, Homo sapiens, UniProt O14757)
PRMT1: Protein arginine N-methyltransferase 1 (PRMT1, Homo sapiens, UniProt Q99873)
FGFR2: Fibroblast growth factor receptor 2 (FGFR2, Homo sapiens, UniProt P21802)
Nuclear receptor ROR-gamma: Nuclear receptor ROR-gamma (Mus musculus, UniProt P51450)
PTPN22: Tyrosine-protein phosphatase non-receptor type 22 (PTPN22, Homo sapiens, UniProt Q9Y2R2)
DDR2: Discoidin domain-containing receptor 2 (DDR2, Homo sapiens, UniProt Q16832)
SLC2A1: Solute carrier family 2, facilitated glucose transporter member 1 (SLC2A1, Homo sapiens, UniProt P11166)

Clc1ccc(C(c2ccccc2)c2nnnn2CCCN2CCC(Cc3ccccc3)CC2)cc1 (stereo not drawn) has an IC50 of 226 nM (SLC6A3; transporter uptake, inhibitor).
COc1cc(C[C@H]2C(=O)OC[C@@H]2Cc2ccc(OC)c(OC)c2)ccc1O gave an IC50 of greater than 5000 nM (PDE10A; enzyme activity, inhibitor).
CO[C@H]1O[C@H](COS(=O)(=O)O)[C@@H](O[C@@H]2O[C@@H](C(=O)O)[C@@H](O[C@H]3O[C@H](COS(=O)(=O)O)[C@@H](O[C@@H]4O[C@H](C(=O)O)[C@@H](O[C@H]5O[C@H](COS(=O)(=O)O)[C@@H](O)[C@H](O)[C@H]5NS(=O)(=O)O)[C@H](O)[C@H]4O)[C@H](OS(=O)(=O)O)[C@H]3NS(=O)(=O)O)[C@H](O)[C@H]2OS(=O)(=O)O)[C@H](O)[C@H]1NS(=O)(=O)O has an IC50 of greater than 360000 nM (Coagulation factor XI (F11, Homo sapiens, UniProt P03951); enzyme activity, inhibitor, absorbance; pH 7.4).
COc1cc(-c2ccc3c(c2)Nc2ccc(NC(=O)c4cc[nH]n4)cc2NC3=O)ccc1[N+](=O)[O-] has an IC50 of 9.06 nM (CHEK1; enzyme activity, inhibitor).
The IC50 of N=C(NCCCSC[C@H]1O[C@@H](n2cnc3c(NCCCc4ccccc4)ncnc32)[C@H](O)[C@@H]1O)Nc1ccccc1 is reported as 355 nM (PRMT1; enzyme activity, inhibitor, fluorescence).
With Cc1cc(Nc2cc(CN3CCOCC3)c3nc(C)c(Cc4ccc(Cl)cc4F)n3n2)n[nH]1 the IC50 was 32 nM (FGFR2; enzyme activity, inhibitor, TR-FRET).
For COc1cc(O)c(C(CC(=O)N2CCCC2)c2ccc3c(c2)OCO3)c(OC)c1 (stereo not drawn), the IC50 was greater than 50000 nM (Nuclear receptor ROR-gamma; reporter gene).
With O=C(O)C(=O)CC(=O)c1cccc(N(Cc2ccccc2)Cc2ccccc2)c1 the IC50 was 73000 nM (PTPN22; enzyme activity, inhibitor, absorbance; pH 7).
With Nc1ncnc2c1ncn2[C@@H]1O[C@H](CN(CC[C@H](N)C(=O)O)Cc2ccc3ccccc3c2)[C@@H](O)[C@H]1O the IC50 was greater than 50000 nM (PRMT1; enzyme activity, inhibitor).
For COC(=O)Cc1ccc2c(c1)NC(=O)c1cc(C)c(-c3cccc(NC(C)=O)c3)cc1N2, the IC50 was greater than 10000 nM (CHEK1; enzyme activity, inhibitor).
With COc1cccc(CN(C(=O)CC(C)(C)C)[C@H]2C[C@@H](C(=O)N3CCNCC3)N(Cc3ccc4c(c3)OCO4)C2)c1 the IC50 was 1500 nM (Protein smoothened (SMO, Homo sapiens, UniProt Q99835); reporter gene, inhibitor, luciferase).
For Fc1ccc(C(c2ccc(F)cc2)c2nnnn2CCCCN2CCN(Cc3ccccc3)CC2)cc1, the IC50 was 144 nM (SLC6A3; transporter uptake, inhibitor).
CN1C(=O)c2c(nn(Cc3ccc(-c4cccc(F)n4)cc3)c2Nc2ccccc2)N2C1=N[C@@H]1CCC[C@@H]12 has an IC50 of 0.053 nM (Dual specificity calcium/calmodulin-dependent 3',5'-cyclic nucleotide phosphodiesterase 1C (PDE1C, Homo sapiens, UniProt Q14123); enzyme activity, inhibitor, radiometric).
For Clc1ccc(C(c2ccccc2)c2nnnn2CCCCN2CCC(CCCc3ccccc3)CC2)cc1 (stereo not drawn), the IC50 was 331 nM (SLC6A3; transporter uptake, inhibitor).
Cc1ccc(NC(=O)c2ccc(C)c(C(F)(F)F)c2)cc1C#Cc1nn(C2CCC(O)CC2)c2ncnc(N)c12 (stereo not drawn) has an IC50 of 40 nM (FGFR2; enzyme activity, inhibitor, radiometric).
With COc1cc(-c2ccc3c(c2)Nc2ccc(N)cc2NC3=O)ccc1[N+](=O)[O-] the IC50 was 16.6 nM (CHEK1; enzyme activity, inhibitor).
The IC50 of O=C(O)c1cnn2c(-c3cccc(C(F)(F)F)c3)ccnc12 is reported as greater than 20000 nM (Toll-like receptor 8 (TLR8, Homo sapiens, UniProt Q9NR97); reporter gene).
O=C(O)C1=CCCN(CCON=C(c2ccccc2)c2ccccc2)C1 gave an IC50 of 210 nM (Sodium- and chloride-dependent GABA transporter 1 (Slc6a1, Rattus norvegicus, UniProt P23978); ligand displacement, radioligand).
With CNC(=O)c1cc2c(Oc3ccc(NC(=O)C4(C(=O)Nc5ccc(F)cc5)CC4)cc3)ccnc2cc1OC the IC50 was 41 nM (DDR2; enzyme activity, inhibitor, radiometric).
OC[C@H]1O[C@@H](n2cnc3c(NCCCc4ccccc4)ncnc32)[C@H](O)[C@@H]1O has an IC50 of greater than 100000 nM (PRMT1; enzyme activity, inhibitor, fluorescence).
CCCC[C@H](NC(=O)[C@H](C)c1c(C)[nH]c2ccc(O)cc12)c1ncc(-c2cc3ccccc3nc2OC)[nH]1 has an IC50 of greater than 45000 nM (Histone deacetylase 5 (HDAC5, Homo sapiens, UniProt Q9UQL6); enzyme activity, inhibitor).
The IC50 of S=C(SSC(=S)N1CCOCC1)N1CCOCC1 is reported as 23000 nM (PTPN22; enzyme activity, inhibitor, fluorescence; pH 6.5).
With c1ccc(CCC2CCN(CCCCn3nnnc3C(c3ccccc3)c3ccccc3)CC2)cc1 the IC50 was 383 nM (SLC6A3; transporter uptake, inhibitor).
CCn1ncc2c1-c1cnc(N)c(c1)O[C@H](C)c1cc(F)ccc1-c1nn(C)nc1C2 has an IC50 of 77 nM (Activated CDC42 kinase 1 (TNK2, Homo sapiens, UniProt Q07912); enzyme activity, inhibitor, radiometric).
Clc1ccc(C(c2ccccc2)c2nnnn2CCCCN2CCN(CC=Cc3ccccc3)CC2)cc1 (stereo not drawn) has an IC50 of 412 nM (SLC6A3; transporter uptake, inhibitor).
With C/C(=N\O)c1ccc(-c2ccc(O)c(Cl)c2)c(Cl)c1O the IC50 was 7000 nM (SLC2A1; transporter uptake, inhibitor, radiometric).
With CSc1ccc(/C=C2/C(C)=C(CC(=O)O)c3cc(F)ccc32)cc1 the IC50 was greater than 100000 nM (PDE10A; enzyme activity, inhibitor).
With C/C(=N\O)c1ccc(-c2ccc(O)c(C)c2)c(Cl)c1O the IC50 was 11100 nM (SLC2A1; transporter uptake, inhibitor, radiometric).
COc1cc(-c2ccc3c(c2)N(C)c2ccccc2NC3=O)ccc1[N+](=O)[O-] has an IC50 of 1640 nM (CHEK1; enzyme activity, inhibitor).
For Clc1ccc(C(c2ccccc2)c2nnnn2CCCCN2CCC(Cc3ccc(Cl)c(Cl)c3)CC2)cc1 (stereo not drawn), the IC50 was 550 nM (SLC6A3; transporter uptake, inhibitor).
For CC(C)N(C(=S)SSC(=S)N(C(C)C)C(C)C)C(C)C, the IC50 was 7000 nM (PTPN22; enzyme activity, inhibitor, fluorescence; pH 6.5).
For CCOc1ccc2c(-c3cc(C)nc(Nc4cc(OC)cc(C(F)(F)F)c4)n3)cnn2n1, the IC50 was greater than 10000 nM (Dual specificity protein kinase CLK4 (CLK4, Homo sapiens, UniProt Q9HAZ1); enzyme activity, inhibitor).
For O=C1NC(=O)C(Cc2ccc3cc(OCc4ccccc4F)ccc3c2)S1 (stereo not drawn), the IC50 was 5000 nM (Pantothenate kinase 3 (PANK3, Homo sapiens, UniProt Q9H999); enzyme activity, inhibitor, radiometric).
With COc1cc(-c2ccc3c(c2)Nc2ccc(CC(=O)NC(CO)c4ccccc4)cc2NC3=O)ccc1[N+](=O)[O-] (stereo not drawn) the IC50 was 26.9 nM (CHEK1; enzyme activity, inhibitor).
The IC50 of CC(C)C1=CC[C@H]2C(=C1)CC[C@@H]1[C@]2(C)CCC[C@@]1(C)C(=O)O is reported as greater than 20000 nM (ATP-citrate synthase (ACLY, Homo sapiens, UniProt P53396); enzyme activity, inhibitor).
For COc1ccc(S(=O)(=O)ON=C2C=C(C)C(=O)C(C)=C2)cc1, the IC50 was 33900 nM (Histone acetyltransferase KAT2A (KAT2A, Homo sapiens, UniProt Q92830); enzyme activity, inhibitor, radiometric).
The IC50 of CCN(CC)C(=O)CC(c1ccc2c(c1)OCO2)c1c(O)cc(OC)cc1OC (stereo not drawn) is reported as greater than 50000 nM (Nuclear receptor ROR-gamma; reporter gene).
COc1cc(-c2ccc(-c3[nH]nc4c3Cc3cc(CNC5CCC(O)CC5)ccc3-4)cc2)ccc1O (stereo not drawn) gave an IC50 of 59.4 nM (CHEK1; enzyme activity, inhibitor).
With N=C(N)c1ccc(-c2ccc(-c3ccc(C(=N)N)nc3)o2)cc1 the IC50 was 9500 nM (PRMT1; enzyme activity, inhibitor).
N=C(NCCCSC[C@H]1O[C@@H](n2cnc3c(NCCCc4ccccc4)ncnc32)[C@H](O)[C@@H]1O)NC1CCC1 has an IC50 of 249 nM (PRMT1; enzyme activity, inhibitor, fluorescence).
The IC50 of Clc1ccc(C(c2ccccc2)c2nnnn2CCCCN2CCC(CCc3ccccc3)CC2)cc1 (stereo not drawn) is reported as 443 nM (SLC6A3; transporter uptake, inhibitor).
COC(=O)C1CCCN1C(=O)c1ccc2c(c1)NC(=O)c1ccc(-c3ccc(O)c(OC)c3)cc1N2 (stereo not drawn) has an IC50 of 128 nM (CHEK1; enzyme activity, inhibitor).
The IC50 of Cc1cnc(-c2ccc(-c3ccc(NC(=O)Nc4c(F)cc(F)cc4F)cc3F)c3c2C(=O)NC3)[nH]1 is reported as 1 nM (DDR2; enzyme activity, inhibitor).
Fc1ccc(C(c2ccc(F)cc2)c2nnnn2CCCCN2CCC(Cc3ccc(Cl)c(Cl)c3)CC2)cc1 has an IC50 of 608 nM (SLC6A3; transporter uptake, inhibitor).
With OCc1ccc(-c2ccc(-c3[nH]nc4c3Cc3cc(O)ccc3-4)cc2)cc1 the IC50 was greater than 10000 nM (CHEK1; enzyme activity, inhibitor).
